According to publication PMC3858399 (Journal of medicinal chemistry, 2013):
Entries after “also recorded” stand apart in the source; their conditions may differ. Where two headings read alike, the source gives them in different places.

Assays:
[1] = tested on: mice with chronic constriction injury (CCI) of the sciatic nerve; conditions: cited from earlier work; for Reversal of neuropathic pain following CCI in mice: via an A3AR-mediated mechanism
[2] = tested on: mice with chronic constriction injury (CCI) of the sciatic nerve; assay: CCI model of neuropathic pain; format: in vivo, mouse; conditions: for Effect on Paw Withdrawal Thresholds (PWT) in contralateral paws: data not shown; for Time of maximal effect on mechano-allodynia: i.p. 3 µmol/kg on D7 after CCI; for Reversal of mechano-allodynia after CCI: i.p. 3 µmol/kg on day 7 (D7) after CCI, mouse
Summary of the method: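 Male CD-1 mice (25–30 g), housed 4–5 per cage with a 12 h light/dark cycle. CCI of the left sciatic nerve (Bennett model) under isoflurane (3% induction, 2% maintenance in 100% O2); wound closed with a muscle suture and skin clip. Test compound or vehicle (5% DMSO in saline) given i.p. at 3 µmol/kg on D7, at peak mechano-allodynia. Experimenters blinded; mean ± SEM.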

[3] = tested on: A3AR−/− mice with CCI of the sciatic nerve; assay: CCI model of neuropathic pain in A3AR knockout mice; format: in vivo, mouse; conditions: i.p. 3 µmol/kg, male A3AR knock-out mice
mA3AR = target: T1, mA3AR (Mus musculus, UniProt Q61618); assay: Radioligand binding at mA3AR
T1 sequence (Q61618 1-319): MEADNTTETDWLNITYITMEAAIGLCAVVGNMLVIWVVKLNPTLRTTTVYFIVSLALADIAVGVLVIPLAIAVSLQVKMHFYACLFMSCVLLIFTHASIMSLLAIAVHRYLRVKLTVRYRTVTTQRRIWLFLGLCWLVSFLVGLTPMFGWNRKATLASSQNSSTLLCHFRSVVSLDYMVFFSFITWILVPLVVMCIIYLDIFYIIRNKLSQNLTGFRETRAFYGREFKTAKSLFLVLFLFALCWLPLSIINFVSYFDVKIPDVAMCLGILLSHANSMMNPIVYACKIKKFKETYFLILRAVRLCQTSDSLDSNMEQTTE

hA3AR = target: T2, hA3AR (Homo sapiens, UniProt P0DMS8); assay: Radioligand binding at hA3AR
T2 sequence (P0DMS8 1-318): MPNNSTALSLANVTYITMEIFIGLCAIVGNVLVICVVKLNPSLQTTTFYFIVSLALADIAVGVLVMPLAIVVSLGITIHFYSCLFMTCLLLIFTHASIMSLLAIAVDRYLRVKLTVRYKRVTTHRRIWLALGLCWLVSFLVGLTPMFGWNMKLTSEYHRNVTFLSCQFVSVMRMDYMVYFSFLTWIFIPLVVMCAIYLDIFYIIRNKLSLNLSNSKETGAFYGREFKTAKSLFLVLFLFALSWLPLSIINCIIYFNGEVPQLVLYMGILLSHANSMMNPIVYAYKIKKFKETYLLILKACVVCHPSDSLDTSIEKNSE

mA1AR = target: T3, mA1AR (Mus musculus, UniProt Q60612); format: cell-based; conditions: tested up to 10 µM
T3 sequence (Q60612 1-326): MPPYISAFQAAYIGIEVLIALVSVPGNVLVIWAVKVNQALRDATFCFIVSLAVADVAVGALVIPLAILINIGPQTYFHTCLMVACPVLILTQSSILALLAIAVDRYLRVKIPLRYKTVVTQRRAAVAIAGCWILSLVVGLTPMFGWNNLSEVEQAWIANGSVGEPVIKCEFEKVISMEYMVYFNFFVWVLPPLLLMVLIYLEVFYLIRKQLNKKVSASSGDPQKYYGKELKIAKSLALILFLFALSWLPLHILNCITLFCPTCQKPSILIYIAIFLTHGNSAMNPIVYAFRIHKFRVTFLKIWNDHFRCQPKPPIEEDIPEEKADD

Row | SMILES | Effect on Paw Withdrawal Thresholds (PWT) in contralateral paws [1] | Reversal of neuropathic pain following CCI in mice [1] | Effect on Paw Withdrawal Thresholds (PWT) in contralateral paws [2] | Time of maximal effect on mechano-allodynia [2] [h] | Reversal of mechano-allodynia after CCI [2] | Anti-allodynic effect in A3AR−/− mice [3] | further results
1 | CNC(=O)[C@H]1O[C@@H](n2cnc3c(NCc4cccc(I)c4)ncnc32)[C@H](O)[C@@H]1O [1a, N^6-(3-iodobenzyl)adenosine-5'-N-methyluronamide] | lacked effect | reverse the development of neuropathic pain | – | – | – | – | –
2 | CNC(=O)[C@H]1O[C@@H](n2cnc3c(NCc4cccc(I)c4)nc(Cl)nc32)[C@H](O)[C@@H]1O [1b, 2-Chloro-N^6-(3-iodobenzyl)adenosine-5'-N-methyluronamide] | lacked effect | reverse the development of neuropathic pain | – | – | – | – | –
3 | CNC(=O)[C@@]12C[C@@H]1[C@@H](n1cnc3c(NCc4cccc(Cl)c4)nc(C#Cc4ccc(S(=O)(=O)O)cc4)nc31)[C@H](O)[C@@H]2O [Compound 6, 4-((6-(3-Chlorobenzylamino)-9-((1S,2R,3S,4R,5S)-3,4-dihydroxy-5-(methylcarbamoyl)bicyclo[3.1.0]hexan-2-yl)-9H-purin-2-yl)ethynyl)benzenesulfonic acid] | – | – | lacked effect | ≤ 1 | reversed mechano-allodynia | significantly but not completely abrogated; also recorded: retained the ability to produce a small protective effect | –
4 | CNC(=O)[C@@]12C[C@@H]1[C@@H](n1cnc3c(NCc4cccc(Cl)c4)nc(C#Cc4cccc(S(=O)(=O)O)c4)nc31)[C@H](O)[C@@H]2O [Compound 7, 3-((6-(3-Chlorobenzylamino)-9-((1S,2R,3S,4R,5S)-3,4-dihydroxy-5-(methylcarbamoyl)bicyclo[3.1.0]hexan-2-yl)-9H-purin-2-yl)ethynyl)benzenesulfonic acid] | – | – | lacked effect | ≤ 1 | reversed mechano-allodynia | completely lost; also recorded: completely eliminated | A3AR selectivity in comparison to the A1AR and A2AAR (mA3AR): > 1000 fold; A3AR selectivity in comparison to the A1AR and A2AAR (hA3AR): > 10,000 fold; Functional activity at the mA1AR (mA1AR): completely inactive up to 10 µM
5 | CCCOC(=O)c1c(-c2ccccc2)nc(CC)c(C(=O)SCC)c1CCC [compound 45, 5-propyl-2-ethyl-4-propyl-3-(ethylsulfanylcarbonyl)-6-phenylpyridine-5-carboxylate, reference compound] | – | – | – | – | – | – | Blocking of the anti-allodynic effects of A3AR agonist 1a ([1]; antagonist administered systemically, identical CCI model): completely effective; Effect of antagonist on the anti-allodynic actions of systemic agonist 7 ([2]; 45 intrathecal 3 nmol, 7 at 3 µmol/kg): had no effect; also recorded: did not block the effects of systemic 7
